# Measurements taken from ChEMBL document CHEMBL3271988, “Nitrogen analogues of 1,4-benzoquinones. Activities against the ascitic sarcoma 180 of mice” (J Med Chem, 1978).
# Active and inactive are the calls of the source. The calls are words filed in the database; no cut-off is given here.
# Tests used:
# Sarcoma-180 [1] = assay: Antitumor activity against mouse Sarcoma 180 cells allografted in Swiss mouse at 22.5 mg/kg, ip three doses were given at 24 hrs interval starting 24 hrs after allograft injection relative to control; type: functional; settings: route intraperitoneal
# In short: (§1)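 Swiss mice received 10^6 ascitic sarcoma 180 cells ip, then three ip doses 24 h apart starting at 24 h. Controls got isotonic salt solution on the same schedule. T/C% is mean survival time of treated over controls (6 mice per group).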
# [2] = Acute toxicity in single ip dosed Swiss mouse assessed as death up to 5 days; type: organism-based; settings: in vivo
# In short: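 Male Swiss mice given one ip dose. LD50 taken as the single dose killing 50% of animals within 5 days.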
# [3] = Redox potential of the compound in alcohol-water solution; settings: buffer
# Sarcoma-180 [4] = assay: Antitumor activity against mouse Sarcoma 180 cells allografted in Swiss mouse assessed as survival time at 22.5 mg/kg, ip three doses were given at 24 hrs interval starting 24 hrs after allograft injection relative to control; type: functional; settings: route intraperitoneal
# In short: (§2)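 Swiss mice inoculated ip with 10^6 ascitic sarcoma 180 cells. Compound given ip daily ×3 at 24-h intervals, starting 24 h after inoculation. Controls received isotonic saline on the same schedule; 6 mice per group. Mice alive at 60 days counted as 60 days in mean survival (±SD).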
# [5] = Half life of the compound in water at pH 7 at 25 degC by spectrophotometry; type: physicochemical
# In short: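 Compound dissolved in absolute ethanol, then diluted into 0.01 M Tris buffer brought to pH 7 with HCl, 25 °C. Absorbance at λmax followed over hours or days; log absorbance vs time fitted by least squares, rate constant and half-time taken from the slope.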
# Sarcoma-180 [6] = assay: Antitumor activity against mouse Sarcoma 180 cells allografted in Swiss mouse assessed as weight gain at 22.5 mg/kg, ip three doses were given at 24 hrs interval starting 24 hrs after allograft injection measured after 3 days relative to control; type: functional; settings: route intraperitoneal
# In short: (§3)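 Ascitic sarcoma 180 model in Swiss mice: 10^6 cells ip, then three ip doses at 24-h intervals beginning 24 h later. Mice were weighed 1 day after cell injection and again 3 days later (24 h after the third dose). Percent weight gain of treated mice was compared with saline-treated controls on the same schedule.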
# Sarcoma-180 [7] = assay: Antitumor activity against mouse Sarcoma 180 cells allografted in Swiss mouse at 70 mg/kg, ip three doses were given at 24 hrs interval starting 24 hrs after allograft injection relative to control; type: functional; settings: route intraperitoneal
# In short: (§4)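 Swiss mice given 10^6 ascitic sarcoma 180 cells ip; three ip doses at 24-h intervals starting 24 h later; controls received isotonic salt solution on the same schedule. […] Cures = alive without cancer cells at 60 days.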
# Sarcoma-180 [8] = assay: Antitumor activity against mouse Sarcoma 180 cells allografted in Swiss mouse assessed as weight gain at 70 mg/kg, ip three doses were given at 24 hrs interval starting 24 hrs after allograft injection measured after 3 days relative to control; type: functional; settings: route intraperitoneal; in short: as §3
# Sarcoma-180 [9] = assay: Antitumor activity against mouse Sarcoma 180 cells allografted in Swiss mouse assessed as survival at 70 mg/kg, ip three doses were given at 24 hrs interval starting 24 hrs after allograft injection measured after 5 days; type: functional, organism-based; design: dose 70 mg/kg
# In short: (§5)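 Swiss mice were injected ip with 10^6 ascitic sarcoma 180 cells. Three daily ip doses followed, the first 24 h after cell injection. The read-out was the number of mice surviving at 5 days, out of 6 treated.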
# Sarcoma-180 [10] = assay: Antitumor activity against mouse Sarcoma 180 cells allografted in Swiss mouse assessed as survival time at 70 mg/kg, ip three doses were given at 24 hrs interval starting 24 hrs after allograft injection relative to control; type: functional; settings: route intraperitoneal; in short: as §2
# Sarcoma-180 [11] = assay: Antitumor activity against mouse Sarcoma 180 cells allografted in Swiss mouse assessed as cure at 70 mg/kg, ip three doses were given at 24 hrs interval starting 24 hrs after allograft injection measured after 60 days; type: functional, organism-based; design: dose 70 mg/kg
# In short: (§6)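 Swiss mice given 10^6 ascitic sarcoma 180 cells ip. Starting 24 h later, three ip doses were given 24 h apart. Controls got isotonic salt solution on the same schedule. A cure was a mouse alive with no evidence of cancer cells 60 days after cell injection, reported per 6 mice.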
# Sarcoma-180 [12] = assay: Antitumor activity against mouse Sarcoma 180 cells allografted in Swiss mouse at 60 mg/kg, ip three doses were given at 24 hrs interval starting 24 hrs after allograft injection relative to control; type: functional; settings: route intraperitoneal; in short: as §1
# Sarcoma-180 [13] = assay: Antitumor activity against mouse Sarcoma 180 cells allografted in Swiss mouse assessed as survival at 60 mg/kg, ip three doses were given at 24 hrs interval starting 24 hrs after allograft injection measured after 5 days; type: functional, organism-based; design: dose 60 mg/kg; in short: as §5
# Sarcoma-180 [14] = assay: Antitumor activity against mouse Sarcoma 180 cells allografted in Swiss mouse assessed as cure at 60 mg/kg, ip three doses were given at 24 hrs interval starting 24 hrs after allograft injection measured after 60 days; type: functional, organism-based; design: dose 60 mg/kg; in short: as §6
# Sarcoma-180 [15] = assay: Antitumor activity against mouse Sarcoma 180 cells allografted in Swiss mouse assessed as survival time at 60 mg/kg, ip three doses were given at 24 hrs interval starting 24 hrs after allograft injection relative to control; type: functional; settings: route intraperitoneal; in short: as §2
# Sarcoma-180 [16] = assay: Antitumor activity against mouse Sarcoma 180 cells allografted in Swiss mouse assessed as weight gain at 60 mg/kg, ip three doses were given at 24 hrs interval starting 24 hrs after allograft injection measured after 3 days relative to control; type: functional; settings: route intraperitoneal; in short: as §3
# Sarcoma-180 [17] = assay: Antitumor activity against mouse Sarcoma 180 cells allografted in Swiss mouse assessed as weight gain at 200 mg/kg, ip three doses were given at 24 hrs interval starting 24 hrs after allograft injection measured after 3 days relative to control; type: functional; settings: route intraperitoneal; in short: as §3
# Sarcoma-180 [18] = assay: Antitumor activity against mouse Sarcoma 180 cells allografted in Swiss mouse at 200 mg/kg, ip three doses were given at 24 hrs interval starting 24 hrs after allograft injection relative to control; type: functional; settings: route intraperitoneal; in short: as §1
# Sarcoma-180 [19] = assay: Antitumor activity against mouse Sarcoma 180 cells allografted in Swiss mouse assessed as survival time at 200 mg/kg, ip three doses were given at 24 hrs interval starting 24 hrs after allograft injection relative to control; type: functional; settings: route intraperitoneal; in short: as §2
# Sarcoma-180 [20] = assay: Antitumor activity against mouse Sarcoma 180 cells allografted in Swiss mouse assessed as survival at 200 mg/kg, ip three doses were given at 24 hrs interval starting 24 hrs after allograft injection measured after 5 days; type: functional, organism-based; design: dose 200 mg/kg; in short: as §5
# Sarcoma-180 [21] = assay: Antitumor activity against mouse Sarcoma 180 cells allografted in Swiss mouse assessed as weight gain at 8 mg/kg, ip three doses were given at 24 hrs interval starting 24 hrs after allograft injection measured after 3 days relative to control; type: functional; settings: route intraperitoneal; in short: as §3
# Sarcoma-180 [22] = assay: Antitumor activity against mouse Sarcoma 180 cells allografted in Swiss mouse at 8 mg/kg, ip three doses were given at 24 hrs interval starting 24 hrs after allograft injection relative to control; type: functional; settings: route intraperitoneal; in short: as §4
# Sarcoma-180 [23] = assay: Antitumor activity against mouse Sarcoma 180 cells allografted in Swiss mouse assessed as survival time at 8 mg/kg, ip three doses were given at 24 hrs interval starting 24 hrs after allograft injection relative to control; type: functional; settings: route intraperitoneal; in short: as §2
# Sarcoma-180 [24] = assay: Antitumor activity against mouse Sarcoma 180 cells allografted in Swiss mouse assessed as cure at 8 mg/kg, ip three doses were given at 24 hrs interval starting 24 hrs after allograft injection measured after 60 days; type: functional, organism-based; design: dose 8 mg/kg; in short: as §6
# Sarcoma-180 [25] = assay: Antitumor activity against mouse Sarcoma 180 cells allografted in Swiss mouse assessed as survival at 8 mg/kg, ip three doses were given at 24 hrs interval starting 24 hrs after allograft injection measured after 5 days; type: functional, organism-based; design: dose 8 mg/kg; in short: as §5
# Sarcoma-180 [26] = assay: Antitumor activity against mouse Sarcoma 180 cells allografted in Swiss mouse assessed as cure at 9 mg/kg, ip three doses were given at 24 hrs interval starting 24 hrs after allograft injection measured after 60 days; type: functional, organism-based; design: dose 9 mg/kg; in short: as §6
# Sarcoma-180 [27] = assay: Antitumor activity against mouse Sarcoma 180 cells allografted in Swiss mouse assessed as weight gain at 9 mg/kg, ip three doses were given at 24 hrs interval starting 24 hrs after allograft injection measured after 3 days relative to control; type: functional; settings: route intraperitoneal; in short: as §3
# Sarcoma-180 [28] = assay: Antitumor activity against mouse Sarcoma 180 cells allografted in Swiss mouse assessed as survival at 9 mg/kg, ip three doses were given at 24 hrs interval starting 24 hrs after allograft injection measured after 5 days; type: functional, organism-based; design: dose 9 mg/kg; in short: as §5
# Sarcoma-180 [29] = assay: Antitumor activity against mouse Sarcoma 180 cells allografted in Swiss mouse at 9 mg/kg, ip three doses were given at 24 hrs interval starting 24 hrs after allograft injection relative to control; type: functional; settings: route intraperitoneal; in short: as §4
# Sarcoma-180 [30] = assay: Antitumor activity against mouse Sarcoma 180 cells allografted in Swiss mouse assessed as survival time at 9 mg/kg, ip three doses were given at 24 hrs interval starting 24 hrs after allograft injection relative to control; type: functional; settings: route intraperitoneal; in short: as §2
# Sarcoma-180 [31] = assay: Antitumor activity against mouse Sarcoma 180 cells allografted in Swiss mouse assessed as survival time at 5 mg/kg, ip three doses were given at 24 hrs interval starting 24 hrs after allograft injection relative to control; type: functional; settings: route intraperitoneal; in short: as §2
# Sarcoma-180 [32] = assay: Antitumor activity against mouse Sarcoma 180 cells allografted in Swiss mouse assessed as weight gain at 5 mg/kg, ip three doses were given at 24 hrs interval starting 24 hrs after allograft injection measured after 3 days relative to control; type: functional; settings: route intraperitoneal; in short: as §3
# Sarcoma-180 [33] = assay: Antitumor activity against mouse Sarcoma 180 cells allografted in Swiss mouse assessed as survival at 5 mg/kg, ip three doses were given at 24 hrs interval starting 24 hrs after allograft injection measured after 5 days; type: functional, organism-based; design: dose 5 mg/kg; in short: as §5
# Sarcoma-180 [34] = assay: Antitumor activity against mouse Sarcoma 180 cells allografted in Swiss mouse at 5 mg/kg, ip three doses were given at 24 hrs interval starting 24 hrs after allograft injection relative to control; type: functional; settings: route intraperitoneal; in short: as §1
# Sarcoma-180 [35] = assay: Antitumor activity against mouse Sarcoma 180 cells allografted in Swiss mouse at 90 mg/kg, ip three doses were given at 24 hrs interval starting 24 hrs after allograft injection relative to control; type: functional; settings: route intraperitoneal; in short: as §4
# Sarcoma-180 [36] = assay: Antitumor activity against mouse Sarcoma 180 cells allografted in Swiss mouse assessed as survival time at 90 mg/kg, ip three doses were given at 24 hrs interval starting 24 hrs after allograft injection relative to control; type: functional; settings: route intraperitoneal; in short: as §2
# Sarcoma-180 [37] = assay: Antitumor activity against mouse Sarcoma 180 cells allografted in Swiss mouse assessed as weight gain at 90 mg/kg, ip three doses were given at 24 hrs interval starting 24 hrs after allograft injection measured after 3 days relative to control; type: functional; settings: route intraperitoneal; in short: as §3
# Sarcoma-180 [38] = assay: Antitumor activity against mouse Sarcoma 180 cells allografted in Swiss mouse assessed as survival at 90 mg/kg, ip three doses were given at 24 hrs interval starting 24 hrs after allograft injection measured after 5 days; type: functional, organism-based; design: dose 90 mg/kg; in short: as §5
smiles,measurement,setting,value
O=C1C(Br)=CC(=NCl)C=C1Br,T/C,Sarcoma-180 [1],218%
same,LD50 at 120 h,[2],63 mg/kg
same,Redox potential,[3],0.665 V
same,Survival,Sarcoma-180 [4],41 days
same,half-life,[5],23.3 h
same,Activity,Sarcoma-180 [6],-25%
O=C1C=C/C(=N/O)C=C1Cl,T/C,Sarcoma-180 [7],130%
same,LD50 at 120 h,[2],240 mg/kg
same,Redox potential,[3],0.516 V
same,Activity,Sarcoma-180 [8],13.4%
same,half-life,[5],314 h
same,Activity,Sarcoma-180 [9],Active
same,Survival,Sarcoma-180 [10],12.2 days
same,Activity,Sarcoma-180 [11],inactive
COC1=C/C(=N\O)C=CC1=O,T/C,Sarcoma-180 [12],173%
same,Activity,Sarcoma-180 [13],Active
same,Activity,Sarcoma-180 [14],inactive
same,LD50 at 120 h,[2],120 mg/kg
same,Survival,Sarcoma-180 [15],18.5 days
same,Redox potential,[3],0.521 V
same,Activity,Sarcoma-180 [16],1.9%
same,half-life,[5],298 h
O=C1C=C/C(=N/O)C(I)=C1,Activity,Sarcoma-180 [17],0%
same,T/C,Sarcoma-180 [18],171%
same,LD50 at 120 h,[2],550 mg/kg
same,Redox potential,[3],0.531 V
same,Survival,Sarcoma-180 [19],23.7 days
same,Activity,Sarcoma-180 [20],Active
O=C1C(Cl)=CC(=NBr)C=C1Cl,Activity,Sarcoma-180 [21],-5.1%
same,T/C,Sarcoma-180 [22],165%
same,LD50 at 120 h,[2],20 mg/kg
same,Survival,Sarcoma-180 [23],27.2 days
same,half-life,[5],3.7 h
same,Activity,Sarcoma-180 [24],inactive
same,Activity,Sarcoma-180 [25],Active
O=C1C(Br)=CC(=NBr)C=C1Br,Activity,Sarcoma-180 [26],inactive
same,Activity,Sarcoma-180 [27],-3%
same,LD50 at 120 h,[2],25 mg/kg
same,Activity,Sarcoma-180 [28],Active
same,Redox potential,[3],0.678 V
same,half-life,[5],10.4 h
same,T/C,Sarcoma-180 [29],178%
same,Survival,Sarcoma-180 [30],22.8 days
O=C1C=CC(=NCl)C=C1,Survival,Sarcoma-180 [31],40.5 days
same,Activity,Sarcoma-180 [32],-6.9%
same,Activity,Sarcoma-180 [33],Active
same,LD50 at 120 h,[2],12.5 mg/kg
same,Redox potential,[3],0.652 V
same,T/C,Sarcoma-180 [34],246%
same,half-life,[5],35.3 h
O=C1C=C/C(=N/O)C(Cl)=C1,T/C,Sarcoma-180 [35],304%
same,Survival,Sarcoma-180 [36],39 days
same,Activity,Sarcoma-180 [37],-2.4%
same,LD50 at 120 h,[2],380 mg/kg
same,Redox potential,[3],0.537 V
same,Activity,Sarcoma-180 [38],Active
